Results from ChEMBL document CHEMBL1126768, “A mechanism-based inactivation study of neutral endopeptidase 24.11” (J Med Chem, 1993).

Tests used:
[1] = Partition ratio expressed as ratio of catalytic constant to that of inactivation constant for (NEP)
Summary of the method: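 Partition ratio was found by titration. NEP at 0.5 μM in 50 mM HEPES pH 7.4 was mixed with inactivator at inactivator/NEP molar ratios from 1 up to 2600 or 6000, then stirred gently at 4 °C for 16 h. Aliquots were diluted 1:100 into DAGNPG assay solution and residual activity was measured fluorometrically. Controls lacked inactivator.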

[2] = target: Neprilysin (Homo sapiens) (UniProt P08473)
[3] = target: T1, Angiotensin-converting enzyme (Rattus norvegicus) (UniProt P47820); assay: Inactivation constant for angiotensin converting enzyme (ACE)
T1 sequence (whole entry): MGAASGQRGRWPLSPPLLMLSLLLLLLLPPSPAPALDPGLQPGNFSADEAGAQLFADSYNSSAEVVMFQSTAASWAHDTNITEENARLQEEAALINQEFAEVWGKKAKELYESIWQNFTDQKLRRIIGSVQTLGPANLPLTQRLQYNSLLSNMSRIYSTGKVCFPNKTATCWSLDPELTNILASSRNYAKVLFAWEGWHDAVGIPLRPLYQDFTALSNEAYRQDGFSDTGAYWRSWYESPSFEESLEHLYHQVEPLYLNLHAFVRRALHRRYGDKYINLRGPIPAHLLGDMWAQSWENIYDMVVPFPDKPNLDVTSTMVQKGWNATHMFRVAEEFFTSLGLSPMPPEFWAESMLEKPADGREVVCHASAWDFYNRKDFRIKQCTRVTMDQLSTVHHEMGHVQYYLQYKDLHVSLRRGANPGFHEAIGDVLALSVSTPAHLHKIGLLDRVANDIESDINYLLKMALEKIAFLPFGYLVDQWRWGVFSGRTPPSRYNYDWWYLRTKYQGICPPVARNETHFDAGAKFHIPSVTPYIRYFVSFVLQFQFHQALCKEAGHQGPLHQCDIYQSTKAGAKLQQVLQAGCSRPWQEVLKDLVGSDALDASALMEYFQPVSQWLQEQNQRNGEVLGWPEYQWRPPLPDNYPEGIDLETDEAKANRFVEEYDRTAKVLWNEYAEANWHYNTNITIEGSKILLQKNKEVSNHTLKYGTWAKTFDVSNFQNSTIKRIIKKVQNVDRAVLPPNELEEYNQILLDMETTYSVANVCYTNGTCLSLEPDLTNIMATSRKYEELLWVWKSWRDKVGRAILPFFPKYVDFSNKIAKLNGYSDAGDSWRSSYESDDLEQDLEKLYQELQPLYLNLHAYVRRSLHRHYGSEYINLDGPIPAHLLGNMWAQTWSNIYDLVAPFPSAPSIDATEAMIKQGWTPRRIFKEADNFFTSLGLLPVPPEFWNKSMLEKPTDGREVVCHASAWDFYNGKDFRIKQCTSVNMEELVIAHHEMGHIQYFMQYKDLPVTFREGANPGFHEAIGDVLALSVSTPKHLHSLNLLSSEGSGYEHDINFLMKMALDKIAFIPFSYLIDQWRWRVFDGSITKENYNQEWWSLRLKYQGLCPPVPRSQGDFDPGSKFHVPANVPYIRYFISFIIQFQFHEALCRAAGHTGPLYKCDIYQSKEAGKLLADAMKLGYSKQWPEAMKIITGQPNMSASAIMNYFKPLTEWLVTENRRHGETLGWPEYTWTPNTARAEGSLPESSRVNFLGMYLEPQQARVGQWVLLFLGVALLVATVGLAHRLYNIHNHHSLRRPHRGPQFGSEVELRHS

[4] = target: Neprilysin (Homo sapiens) (UniProt P08473); assay: Inactivation constant for Neutral endopeptidase (NEP)
Summary of the method: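 Recombinant human NEP from CHO cells (>99% pure), 0.5 μM in 50 mM HEPES pH 7.4 with 10% p-dioxane, incubated at 25 °C with inactivator at 0.5–7.5 μM final. Aliquots diluted 1:100 into DAGNPG assay solution (50 mM Tris pH 7.4, 37 °C), fluorescence read at ex 342/em 562 nm. Pseudo-first-order kobs plotted double-reciprocally against inactivator concentration to give kinact and Km.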

[5] = target: Angiotensin-converting enzyme (Homo sapiens) (UniProt P12821); assay: Partition ratio expressed as ratio of catalytic constant to that of inactivation constant for angiotensin converting enzyme (ACE)
Angiotensin-converting enzyme (Homo sapiens), sequence (P12821 whole entry): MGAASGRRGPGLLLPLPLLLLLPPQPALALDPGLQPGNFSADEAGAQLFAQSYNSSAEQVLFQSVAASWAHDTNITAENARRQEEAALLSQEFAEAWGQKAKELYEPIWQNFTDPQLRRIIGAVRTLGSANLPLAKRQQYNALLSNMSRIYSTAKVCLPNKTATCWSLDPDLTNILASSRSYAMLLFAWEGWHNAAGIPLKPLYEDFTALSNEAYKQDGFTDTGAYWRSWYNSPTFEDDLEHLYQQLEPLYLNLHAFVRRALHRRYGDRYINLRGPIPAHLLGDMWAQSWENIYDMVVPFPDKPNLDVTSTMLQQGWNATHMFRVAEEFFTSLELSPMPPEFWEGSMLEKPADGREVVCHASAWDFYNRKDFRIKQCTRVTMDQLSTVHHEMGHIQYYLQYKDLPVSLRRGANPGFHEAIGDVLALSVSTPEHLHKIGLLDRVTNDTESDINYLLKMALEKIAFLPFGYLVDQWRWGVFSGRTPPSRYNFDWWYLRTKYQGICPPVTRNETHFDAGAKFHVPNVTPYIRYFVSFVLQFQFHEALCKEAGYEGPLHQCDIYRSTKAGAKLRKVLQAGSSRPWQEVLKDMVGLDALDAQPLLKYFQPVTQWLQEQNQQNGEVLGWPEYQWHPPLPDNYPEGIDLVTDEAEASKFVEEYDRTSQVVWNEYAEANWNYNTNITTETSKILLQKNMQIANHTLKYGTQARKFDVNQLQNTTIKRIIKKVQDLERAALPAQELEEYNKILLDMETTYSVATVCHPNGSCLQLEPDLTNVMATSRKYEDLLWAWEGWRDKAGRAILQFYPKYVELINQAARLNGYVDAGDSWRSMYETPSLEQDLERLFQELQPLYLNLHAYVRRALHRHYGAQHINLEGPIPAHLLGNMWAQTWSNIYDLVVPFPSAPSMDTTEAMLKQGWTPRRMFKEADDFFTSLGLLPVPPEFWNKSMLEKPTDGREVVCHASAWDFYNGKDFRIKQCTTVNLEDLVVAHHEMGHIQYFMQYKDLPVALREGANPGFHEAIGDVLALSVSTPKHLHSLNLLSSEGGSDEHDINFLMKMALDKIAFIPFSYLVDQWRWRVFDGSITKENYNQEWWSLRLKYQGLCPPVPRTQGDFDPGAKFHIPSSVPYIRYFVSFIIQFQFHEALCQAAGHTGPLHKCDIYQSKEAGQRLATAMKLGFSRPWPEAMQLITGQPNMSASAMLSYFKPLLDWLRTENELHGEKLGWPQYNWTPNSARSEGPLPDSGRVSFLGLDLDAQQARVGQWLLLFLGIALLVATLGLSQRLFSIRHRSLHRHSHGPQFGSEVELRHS

Neprilysin (Homo sapiens), sequence (P08473 whole entry): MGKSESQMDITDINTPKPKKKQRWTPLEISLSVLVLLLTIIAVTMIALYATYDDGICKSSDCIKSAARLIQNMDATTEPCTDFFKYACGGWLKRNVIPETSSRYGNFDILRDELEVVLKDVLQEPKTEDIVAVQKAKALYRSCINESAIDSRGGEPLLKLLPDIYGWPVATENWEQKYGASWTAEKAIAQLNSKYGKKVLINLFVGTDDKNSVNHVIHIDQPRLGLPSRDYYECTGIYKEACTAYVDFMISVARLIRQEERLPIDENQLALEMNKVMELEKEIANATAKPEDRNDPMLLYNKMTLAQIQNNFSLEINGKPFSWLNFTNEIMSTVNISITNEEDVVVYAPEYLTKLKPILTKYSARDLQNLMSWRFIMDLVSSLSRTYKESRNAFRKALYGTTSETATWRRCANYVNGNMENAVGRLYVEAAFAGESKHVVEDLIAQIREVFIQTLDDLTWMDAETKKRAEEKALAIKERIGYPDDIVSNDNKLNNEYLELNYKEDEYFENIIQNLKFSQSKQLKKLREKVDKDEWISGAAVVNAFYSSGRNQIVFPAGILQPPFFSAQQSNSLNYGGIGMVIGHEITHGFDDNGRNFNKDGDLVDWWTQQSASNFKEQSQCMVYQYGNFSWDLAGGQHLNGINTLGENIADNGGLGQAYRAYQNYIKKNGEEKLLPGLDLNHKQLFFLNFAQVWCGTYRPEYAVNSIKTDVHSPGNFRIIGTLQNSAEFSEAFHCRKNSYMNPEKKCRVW

K cat/Kinact [1]	kinact [2]	kinact [3]	kinact [4]	K cat/Kinact [5]	Compound
1340	0.071 min⁻¹	–	–	–	N#CCC(=O)CC(Cc1ccccc1)C(=O)NC(Cc1ccccc1)C(=O)O (stereo unspecified)
4700	–	0.08 min⁻¹	0.022 min⁻¹	8300	N#CCC(=O)NC(Cc1ccccc1)C(=O)NC(Cc1ccccc1)C(=O)O (stereo unspecified)
